Bioassay records: PubChem, several laboratories
PG9 binder – small molecules binding HIV-1 gp120 antibody PG9. TR-FRET gp120-PG9 antibody binding. inhibition, % at 6.7 µM. 0.43% of 360,000 active. AID 624416; in the data active = inhibition above about 8.5%
Rev-erbA mod – modulates human Rev-erb alpha binding to DNA. AID 1259318. Rev-erbα–FITC-DNA binding, fluorescence polarization, 90 min. 0.79% of 370,000 active. activity, % at 10 µM. P20393;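 active = activity above about 14%, limit read from the data; passing the limit was not always enough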
Target sequence (P20393 whole entry, looked up): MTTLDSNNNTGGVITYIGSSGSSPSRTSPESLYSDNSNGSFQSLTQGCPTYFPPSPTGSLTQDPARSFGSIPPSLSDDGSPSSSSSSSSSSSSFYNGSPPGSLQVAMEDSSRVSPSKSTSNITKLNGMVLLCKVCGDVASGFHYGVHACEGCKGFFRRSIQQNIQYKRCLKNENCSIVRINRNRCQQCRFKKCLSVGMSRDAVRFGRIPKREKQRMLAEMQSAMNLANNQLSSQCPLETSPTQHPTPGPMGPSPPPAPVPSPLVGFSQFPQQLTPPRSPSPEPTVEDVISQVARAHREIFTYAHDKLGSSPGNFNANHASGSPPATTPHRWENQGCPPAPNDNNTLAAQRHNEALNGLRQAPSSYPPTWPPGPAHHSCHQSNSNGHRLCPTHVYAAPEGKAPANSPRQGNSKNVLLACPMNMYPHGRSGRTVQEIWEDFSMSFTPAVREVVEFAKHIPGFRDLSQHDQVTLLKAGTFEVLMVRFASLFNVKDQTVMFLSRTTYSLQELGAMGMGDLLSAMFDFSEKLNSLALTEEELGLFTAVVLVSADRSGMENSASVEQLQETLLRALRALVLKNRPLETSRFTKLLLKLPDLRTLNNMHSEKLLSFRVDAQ
GalR3 antag – human GalR3 antagonism. O60755. HEK293 GalR3-CNG cAMP membrane potential fluorescence; galR3 body fused to GalR1 C-terminus. inhibition, % at 3 µM. 0.44% of 360,000 active;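 active = inhibition above the screen-wide average plus 3 SD, cut at about 13% in these data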;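 also: forskolin and galanin both at EC90 stimulate the cells; cAMP rise reported by CNG channel membrane potential dye signal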
NR2E3 ag-1 – activates human photoreceptor nuclear receptor NR2E3; GST-NR2E3/biotin-RetCOR TR-FRET, 1536-well; inhibition of corepressor binding, % at 4.78 µM; 0.12% of 320,000 active; AID 2300;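 active = percent inhibition above the cutoff of mean plus 3 SD of all tested compounds, set per screening campaign, cut at about 20% in these data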
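Test system – NR2E3–RetCOR corepressor complex · Quantity – NR2E3 fusion 1.35 nM · Buffer or medium – Tris pH 7.5 · Incubation – Compound–protein incubation for 5 h at 4 °C · Technique – TR-FRET, Eu(K)-anti-GST donor, streptavidin-D2 acceptor, ex 340, em 617/671 nm · Evaluation – percent inhibition of 671/617 nm emission ratio versus biotin and DMSO controls · Plate – 1536-well format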
NR2E3 ag-2 – agonists of human NR2E3 nuclear receptor. CHO-S Gal4-NCOR/VP16-NR2E3 two-hybrid, luciferase. 0.35% of 360,000 active. AID 602229. inhibition of corepressor binding, % at 3.98 µM;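 active = inhibition above the mean of all tested compounds plus 3 SD, cut at about 70% in these data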;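 also: higher means lower luciferase signal from less NR2E3 corepressor binding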
PG9 bind confirm – confirmation of small molecules binding HIV-1 gp120 antibody PG9; shares compounds with PG9 binder; TR-FRET PG9 antibody binding, biochemical; inhibition, % at 6.7 µM; 90% of 1,500 active; AID 651571; in the data active = inhibition above about 9%
PGV04 Ab binding – PGV04 control antibody binding, counter-screen; shares compounds with PG9 binder; TR-FRET PGV04 antibody-gp120 binding, biochemical; inhibition, % at 6.7 µM; 95% of 1,500 active; in the data active = inhibition above about 9.5%
PG9 binder DR – PG9 antibody binding, dose response | shares compounds with PG9 binder | AID 651848 | 95 tested, under 10 active | IC50, µM | TR-FRET PG9 antibody-gp120 binding inhibition; in the data active = IC50 below about 10 µM
PGV04 binding DR – binds control antibody PGV04 in PG9 counter-screen; AID 651937; TR-FRET binding to control antibody PGV04; shares compounds with PG9 binder; IC50, µM; 20% of 95 active
PG126 binding DR – binds control antibody PG126 in PG9 counter-screen | shares compounds with PG9 binder | TR-FRET binding to antibody PG126, counterscreen | IC50, µM | 20% of 95 active | AID 651939
Of the large screens only hits and unclear results are named; the others gave an inactive call (follow-up assays come after a bar, where shown). Compounds with a hit are over-represented: about 1.8% of the library has one in this group of screens. Rule as the data show it, unless noted: active = IC50 below about 9 µM; inactive = the rest.

O=C(O)c1ccccc1C(=O)Nc1ccccc1NC(=O)c1ccccc1C(=O)O	none
CC(C)(C)CNC(=O)c1cc2c(Br)ccc(Br)c2nc1N	PG9 binder 10.0 (no result: NR2E3 ag-1) | PG9 bind confirm inactive | PGV04 Ab binding 14
O=C(CCC(=O)OCC(=O)c1ccc(C(F)(F)F)cc1)OCC(=O)c1ccc(C(F)(F)F)cc1	none
COc1cccc(NC(=O)c2ccccc2F)c1	none
COc1ccc2cc(Br)ccc2c1CC(=O)NC(C)(C)C	PG9 binder 13 | PG9 bind confirm 21 | PGV04 Ab binding 25
O=C(Cn1c(=S)[nH]c2ccccc2c1=O)N1CCN(c2ccc(F)cc2)CC1	PG9 binder 11 | PG9 bind confirm 16 | PGV04 Ab binding 26
O=C(Cc1ccccc1)NC(=S)Nc1ccc2oc(-c3ccccc3F)nc2c1	none
CCOC(=O)c1ccccc1NC(=O)/C=C/c1cc(OC)c(OC)c(OC)c1	PG9 binder 22 | PG9 bind confirm 19 | PGV04 Ab binding 24
COc1ccc(/C(O)=C2/C(=O)C(=O)N(CCCN3CCOCC3)C2c2ccc(Cl)cc2)cc1 (centres undefined)	PG9 binder 12 (no result: NR2E3 ag-1) | PG9 bind confirm 26 | PGV04 Ab binding 43
COc1ccc(CNS(=O)(=O)/C=C/c2cc(C)ccc2CNC(=O)OC(C)(C)C)cc1	none (no result: PG9 binder, GalR3 antag, NR2E3 ag-1, NR2E3 ag-2)
CC(CCN1CCC(C(O)(c2ccccc2)c2ccccc2)CC1)Oc1ccc(C#N)cc1F (centres undefined)	none (no result: PG9 binder, GalR3 antag, NR2E3 ag-1, NR2E3 ag-2)
Cc1ccc(/C=C/c2nc3ccccc3c(=O)[nH]2)cc1	PG9 binder 31 | PG9 bind confirm 40 | PGV04 Ab binding 47
COc1cc(OC)cc(C(=O)NC2CCSC2=O)c1 (centres undefined)	PG9 binder 15 | PG9 bind confirm inactive | PGV04 Ab binding 39
COc1cccc(C2/C(=C(\O)c3ccc4c(c3)OCCO4)C(=O)C(=O)N2CCCn2ccnc2)c1 (centres undefined)	PG9 binder 12 | PG9 bind confirm 20 | PGV04 Ab binding 23
COc1cccc(NC(=O)Cn2c3ccc(OC)cc3c3nc4n(c(=O)c32)CCS4)c1	PG9 binder 14 | PG9 bind confirm 31 | PGV04 Ab binding 25 | PG9 binder DR inactive | PGV04 binding DR 9 | PG126 binding DR inactive
CCOC(=O)c1c(NC(=O)C2C3C=CC(CC3)C2C(=O)O)sc(C)c1CC (centres undefined)	PG9 binder 8.7 | PG9 bind confirm 18 | PGV04 Ab binding 23
CCOC(=O)[C@@]12CCCC3=C1N(CCC3)C(=O)[C@H]2CC(=O)NCCCCc1ccccc1	none (no result: PG9 binder, GalR3 antag, NR2E3 ag-1, NR2E3 ag-2)
COc1ccc(/C(C)=N/N=C(N)N)c(O)c1	none
COc1ccc(-n2c(SCC(=O)NCC3CCCO3)nnc2-c2ccncc2)cc1 (centres undefined)	none (no result: PG9 binder, GalR3 antag, NR2E3 ag-1, NR2E3 ag-2)
CCOC(=O)C1(Cc2ccccc2)CCN(Cc2cccc(C#N)c2)CC1	none (no result: PG9 binder, GalR3 antag, NR2E3 ag-1, NR2E3 ag-2)
Cn1c(=O)c(C(=O)c2ccccc2)nc2ccccc21	none
O=C1C(=O)N(CCCn2ccnc2)C(c2ccc(Br)cc2)/C1=C(\O)c1ccc2c(c1)OCCO2 (centres undefined)	PG9 binder 14 | PG9 bind confirm 13 | PGV04 Ab binding 15
CCC(C)(C)C(=O)N1CCc2cc(S(=O)(=O)N(C)Cc3ccco3)ccc21	none (no result: PG9 binder, GalR3 antag, NR2E3 ag-1, NR2E3 ag-2)
Cc1c(Cl)cnc(NC(=O)COC(=O)c2ccc3c(c2)OCO3)c1Cl	PG9 binder 28 | PG9 bind confirm 16 | PGV04 Ab binding 30
COc1cc(C2C(C(C)=O)=C(O)C(=O)N2CCN(C)C)ccc1O (centres undefined)	none
CCC(C)n1ncn(-c2ccc(N3CCN(c4ccc(OC[C@H]5CO[C@](Cn6cncn6)(c6ccc(Cl)cc6Cl)O5)cc4)CC3)cc2)c1=O (some centres undefined)	none (no result: PG9 binder, GalR3 antag, NR2E3 ag-1, NR2E3 ag-2)
COC(=O)[C@H](C)NC(=O)[C@@H]1CC=C[C@@H]2CCN(CCc3ccccc3)C(=O)[C@@H]21	none (no result: PG9 binder, GalR3 antag, NR2E3 ag-1, NR2E3 ag-2)
Nc1cc2sc(-c3ccc(C(=O)O)cc3)nc2cc1Cl	PG9 binder 8.6 | PG9 bind confirm 12 | PGV04 Ab binding 20
COc1cc(NC(=O)COC(=O)C2CC2)c(C)cc1[N+](=O)[O-]	none
O=c1oc(-c2cccs2)nc2c1cnn2-c1ccccc1	PG9 binder 9.5 | PG9 bind confirm 13 | PGV04 Ab binding 18
Cc1ccc(C2=CCN(C)C(=O)N2c2ccc(Br)cc2)cc1	none (no result: PG9 binder, GalR3 antag, NR2E3 ag-1, NR2E3 ag-2)
COc1ccc(Cn2nnnc2C(c2cc3cccc(C)c3[nH]c2=O)N2CCOCC2)cc1 (centres undefined)	PG9 binder 17 | PG9 bind confirm 16 | PGV04 Ab binding 24
CCSc1nnc(NC(=O)C(Cc2ccccc2)n2cccc2)s1 (centres undefined)	PG9 binder 10 | PG9 bind confirm 21 | PGV04 Ab binding 21 | PG9 binder DR inactive | PGV04 binding DR inactive | PG126 binding DR inactive
COc1cccc2cc(C(=O)C3=C(O)C(=O)N(CCN(C)C)C3c3ccc(Cl)cc3)oc12 (centres undefined)	PG9 binder 14 | PG9 bind confirm 22 | PGV04 Ab binding 28
Cc1c(Br)c(O)c(Br)c2sc(=O)oc12	PG9 binder 18 | PG9 bind confirm 11 | PGV04 Ab binding 21
COc1ccccc1C1C(C(=O)c2cc3ccccc3o2)=C(O)C(=O)N1CCN(C)C (centres undefined)	PG9 binder 13 | PG9 bind confirm 24 | PGV04 Ab binding 34
CC(C)CNS(=O)(=O)/C=C/c1cc2c(cc1CNC(=O)OC(C)(C)C)OCO2	none (no result: PG9 binder, GalR3 antag, NR2E3 ag-1, NR2E3 ag-2)
O=C(CSc1nc2nc(-c3cccs3)cc(C(F)(F)F)c2c(=O)[nH]1)Nc1ccc(F)c(F)c1	PG9 binder 17 | PG9 bind confirm 20 | PGV04 Ab binding 28
C#CCNC(=O)c1cc2c(Br)ccc(Br)c2nc1N	PG9 binder 17 (no result: NR2E3 ag-1) | PG9 bind confirm 18 | PGV04 Ab binding 22
Cc1cc(=O)oc2cc(NC(=O)C(C)Oc3cccc(Cl)c3)ccc12 (centres undefined)	PG9 binder 10.0 | PG9 bind confirm 12 | PGV04 Ab binding 19
CC(C)(C)c1ccc(-c2noc(CCC(=O)NC3CC3)n2)cc1	none (no result: PG9 binder, GalR3 antag, NR2E3 ag-1, NR2E3 ag-2)
COc1ccccc1NC(=O)c1ccc(NC(=O)Cc2n[nH]c(=O)c3ccccc23)cc1	PG9 binder 11 | PG9 bind confirm 12 | PGV04 Ab binding 18
COC(=O)c1cc(-c2cc(Cl)ccc2OC)c(=O)n2c1CCC2	none (no result: PG9 binder, GalR3 antag, NR2E3 ag-1, NR2E3 ag-2)
COC(=O)c1ccc(/C=C2/SC(=S)N(CCCC(=O)Nc3ccc(O)cc3)C2=O)cc1	none
